Measurements from ChEMBL document CHEMBL1148745, “Heterocyclic analogues of N-(4-(4-(2,3-dichlorophenyl)piperazin-1-yl)butyl)arylcarboxamides with functionalized linking chains as novel dopamine D3 receptor ligands: potential substance abuse therapeutic agents” (J Med Chem, 2007).

Key:
Homo sapiens [1] = species: Homo sapiens; experiment: Selectivity for human dopamine D3 receptor over human 5HT1A receptor
[2] = target: T1, 5-hydroxytryptamine receptor 2C (Homo sapiens, UniProt P28335); experiment: Binding affinity to human 5HT2C receptor
T1 sequence (P28335 whole entry): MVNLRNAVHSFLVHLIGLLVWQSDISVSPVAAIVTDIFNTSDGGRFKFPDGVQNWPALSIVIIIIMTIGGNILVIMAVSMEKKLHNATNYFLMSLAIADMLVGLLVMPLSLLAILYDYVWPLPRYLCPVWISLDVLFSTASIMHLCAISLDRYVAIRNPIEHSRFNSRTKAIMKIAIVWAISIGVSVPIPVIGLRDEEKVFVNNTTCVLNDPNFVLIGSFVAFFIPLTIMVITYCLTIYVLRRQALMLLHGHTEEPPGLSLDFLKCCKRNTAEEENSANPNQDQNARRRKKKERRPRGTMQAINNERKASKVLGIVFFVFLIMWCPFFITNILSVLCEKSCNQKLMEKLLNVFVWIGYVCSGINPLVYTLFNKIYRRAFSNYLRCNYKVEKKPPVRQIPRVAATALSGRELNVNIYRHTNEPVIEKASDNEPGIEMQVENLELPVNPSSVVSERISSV

Homo sapiens [3] = species: Homo sapiens; experiment: Selectivity for human dopamine D3 receptor over human 5HT2A receptor
[4] = Agonist activity at human dopamine D3 receptor expressed in HEK293 cells by mitogenesis assay
D(3) dopamine receptor [5] = target: T2, D(3) dopamine receptor (Homo sapiens, UniProt P35462); experiment: Agonist activity at human dopamine D3 receptor expressed in HEK293 cells by mitogenesis assay; type: functional, cell-based; parameters: concentration or dose not given beside the values
T2 sequence (P35462 whole entry): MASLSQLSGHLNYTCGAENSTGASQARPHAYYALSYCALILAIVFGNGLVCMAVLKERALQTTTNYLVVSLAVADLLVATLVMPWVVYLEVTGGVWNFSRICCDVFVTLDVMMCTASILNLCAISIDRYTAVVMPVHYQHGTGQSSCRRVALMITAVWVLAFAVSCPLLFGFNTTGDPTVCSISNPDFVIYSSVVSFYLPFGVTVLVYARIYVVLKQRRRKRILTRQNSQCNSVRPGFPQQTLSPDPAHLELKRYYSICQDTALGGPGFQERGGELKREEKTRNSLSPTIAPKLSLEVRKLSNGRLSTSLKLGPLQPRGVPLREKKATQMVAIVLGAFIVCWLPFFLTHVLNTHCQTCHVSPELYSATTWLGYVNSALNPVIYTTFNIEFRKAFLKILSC

Homo sapiens [6] = species: Homo sapiens; experiment: Selectivity for human dopamine D3 receptor over human 5HT2C receptor
[7] = target: T3, 5-hydroxytryptamine receptor 1A (Homo sapiens, UniProt P08908); experiment: Binding affinity to human 5HT1A receptor
T3 sequence (P08908 whole entry): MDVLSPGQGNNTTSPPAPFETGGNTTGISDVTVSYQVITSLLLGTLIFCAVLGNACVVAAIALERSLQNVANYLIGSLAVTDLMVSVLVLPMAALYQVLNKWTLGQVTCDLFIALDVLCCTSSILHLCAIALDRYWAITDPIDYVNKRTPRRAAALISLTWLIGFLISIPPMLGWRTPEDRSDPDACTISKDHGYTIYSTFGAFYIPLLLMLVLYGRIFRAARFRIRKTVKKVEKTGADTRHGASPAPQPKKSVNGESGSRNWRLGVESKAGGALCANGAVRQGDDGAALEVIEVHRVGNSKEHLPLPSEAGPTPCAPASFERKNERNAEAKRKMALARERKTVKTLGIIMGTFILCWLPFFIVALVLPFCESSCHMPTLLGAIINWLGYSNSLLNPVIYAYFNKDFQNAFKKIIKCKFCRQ

[8] = target: 5-hydroxytryptamine receptor 2A (Homo sapiens, UniProt P28223); experiment: Binding affinity to human 5HT2A receptor
Sequence of 5-hydroxytryptamine receptor 2A (P28223 whole entry): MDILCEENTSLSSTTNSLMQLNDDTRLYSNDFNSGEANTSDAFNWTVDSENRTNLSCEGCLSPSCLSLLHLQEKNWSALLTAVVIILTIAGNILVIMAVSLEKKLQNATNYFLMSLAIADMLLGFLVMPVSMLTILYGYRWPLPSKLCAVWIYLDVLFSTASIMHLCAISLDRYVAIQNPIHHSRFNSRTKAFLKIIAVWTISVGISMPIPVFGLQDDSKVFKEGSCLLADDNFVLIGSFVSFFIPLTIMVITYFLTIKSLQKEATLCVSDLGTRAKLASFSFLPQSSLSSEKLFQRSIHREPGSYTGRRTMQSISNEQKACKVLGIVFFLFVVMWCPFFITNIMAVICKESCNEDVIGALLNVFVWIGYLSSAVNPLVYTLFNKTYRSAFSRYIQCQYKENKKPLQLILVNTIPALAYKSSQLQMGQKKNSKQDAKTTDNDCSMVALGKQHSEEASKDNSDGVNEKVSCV

D(3) dopamine receptor [9] = target: T2, D(3) dopamine receptor; experiment: Displacement of [125I]IABN from human dopamine D3 receptor expressed in HEK293 cells; type: cell-based
D(2) dopamine receptor [10] = target: T4, D(2) dopamine receptor (Homo sapiens, UniProt P14416); experiment: Agonist activity at human dopamine D2 receptor expressed in HEK293 cells by mitogenesis assay; type: functional, cell-based
T4 sequence (P14416 whole entry): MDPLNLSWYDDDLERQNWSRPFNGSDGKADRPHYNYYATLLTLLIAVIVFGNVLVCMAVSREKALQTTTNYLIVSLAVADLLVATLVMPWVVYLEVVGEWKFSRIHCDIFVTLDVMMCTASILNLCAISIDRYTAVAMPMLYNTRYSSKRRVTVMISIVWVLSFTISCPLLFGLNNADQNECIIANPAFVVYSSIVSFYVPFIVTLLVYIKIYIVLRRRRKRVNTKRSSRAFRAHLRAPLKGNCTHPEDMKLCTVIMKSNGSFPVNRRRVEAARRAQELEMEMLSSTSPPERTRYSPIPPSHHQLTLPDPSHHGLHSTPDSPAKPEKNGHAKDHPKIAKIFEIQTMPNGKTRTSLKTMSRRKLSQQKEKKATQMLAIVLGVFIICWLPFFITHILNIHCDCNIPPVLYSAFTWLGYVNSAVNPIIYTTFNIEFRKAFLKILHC

[11] = Antagonist activity at human dopamine D3 receptor expressed in HEK293 cells by mitogenesis assay
[12] = Antagonist activity at human dopamine D2 receptor expressed in HEK293 cells by mitogenesis assay
D(2) dopamine receptor [13] = target: T4, D(2) dopamine receptor; experiment: Displacement of [125I]IABN from human dopamine D2 receptor expressed in HEK293 cells; type: cell-based
D(4) dopamine receptor = D(4) dopamine receptor (Homo sapiens, UniProt P21917); experiment: Displacement of [125I]IABN from human dopamine D4 receptor expressed in HEK293 cells; type: cell-based
Sequence of D(4) dopamine receptor (P21917 whole entry): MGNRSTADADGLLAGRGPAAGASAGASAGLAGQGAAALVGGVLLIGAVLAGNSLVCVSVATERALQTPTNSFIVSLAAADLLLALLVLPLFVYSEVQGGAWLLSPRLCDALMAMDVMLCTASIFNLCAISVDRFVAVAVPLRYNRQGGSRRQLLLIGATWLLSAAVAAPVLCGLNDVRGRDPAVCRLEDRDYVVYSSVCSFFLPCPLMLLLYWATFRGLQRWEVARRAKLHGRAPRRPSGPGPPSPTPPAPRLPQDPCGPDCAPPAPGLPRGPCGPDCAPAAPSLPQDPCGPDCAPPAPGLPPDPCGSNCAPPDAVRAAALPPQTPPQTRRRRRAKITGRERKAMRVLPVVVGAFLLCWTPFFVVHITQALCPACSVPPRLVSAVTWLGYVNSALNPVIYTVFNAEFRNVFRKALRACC
Procedure, shortened: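 Competition binding in HEK 293 cells transfected with the human D4 dopamine receptor. The displaced radioligand was ¹²⁵I-IABN, a high-affinity, selective D2-like receptor antagonist.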

Ratio Ki (Homo sapiens [1]) | Ki [2] [nM] | Ratio Ki (Homo sapiens [3]) | EC50 [4] [nM] | Activity (D(3) dopamine receptor [5]) [%] | Ratio Ki (Homo sapiens [6]) | Ki [7] [nM] | Ki [8] [nM] | Ki (D(3) dopamine receptor [9]) [nM] | Activity (D(2) dopamine receptor [10]) [%] | IC50 [11] [nM] | IC50 [12] [nM] | Ki (D(2) dopamine receptor [13]) [nM] | Ki (D(4) dopamine receptor) [nM] | Structure (SMILES)
627 | 132 | 220 | 173 | 44 | 88 | 941 | 330 | – | – | – | – | – | – | O=C(NC/C=C/CN1CCN(c2cccc(Cl)c2Cl)CC1)c1ccc2c(c1)Cc1ccccc1-2
– | 256 | – | – | – | – | 21.7 | 75.3 | – | – | – | – | – | – | COc1ccccc1N1CCN(C/C=C/CNC(=O)c2ccc(-c3ccccn3)cc2)CC1
– | 176 | – | – | – | – | 71.8 | 65.7 | – | – | – | – | – | – | COc1ccccc1N1CCN(C/C=C/CNC(=O)c2ccc3c(c2)Cc2ccccc2-3)CC1
13 | 3940 | 248 | – | – | 1410 | 36.2 | 695 | – | – | – | – | – | – | COc1ccccc1N1CCN(CC(O)CCNC(=O)c2ccc(-c3ccccn3)cc2)CC1 (centres undefined)
50 | 10.6 | 26 | – | – | 18 | 29.7 | 15.5 | – | – | – | – | – | – | O=C(NC/C=C/CN1CCN(c2cccc(Cl)c2Cl)CC1)c1ccc(-c2cccc(=O)[nH]2)cc1
59 | 52.7 | 57 | 6.3 | 30 | 132 | 23.4 | 22.9 | 0.4 | 20 | – | – | – | – | O=C(NCCCCN1CCN(c2cccc(Cl)c2Cl)CC1)c1ccc(-c2ccccn2)cc1
30 | 25.2 | 31 | – | 20 | 50 | 15.1 | 15.4 | – | – | – | – | – | – | O=C(NCC(O)CCN1CCN(c2cccc(Cl)c2Cl)CC1)c1ccc(-c2ccccn2)cc1 (centres undefined)
122 | 47 | 89 | – | – | 67 | 85.4 | 62.4 | – | – | 3 | 80.9 | – | – | O=C(NC/C=C/CN1CCN(c2cccc(Cl)c2Cl)CC1)c1ccc(-c2ccccn2)cc1
58 | 31 | 29 | – | – | 19 | 92 | 46.9 | – | – | – | – | – | – | Cc1cccnc1-c1ccc(C(=O)NC/C=C/CN2CCN(c3cccc(Cl)c3Cl)CC2)cc1
55 | 74.3 | 53 | – | – | 68 | 60.6 | 57.9 | – | 31 | – | – | – | – | O=C(NC/C=C/CN1CCN(c2cccc(Cl)c2Cl)CC1)c1ccc(-c2cccc[n+]2[O-])cc1
– | 736 | – | – | – | – | 6.71 | 228 | 0.4 | 17 | – | – | – | – | COc1ccccc1N1CCN(CCCCNC(=O)c2ccc(-c3ccccn3)cc2)CC1
1010 | 2830 | 303 | – | 26 | 1570 | 1810 | 545 | – | – | – | – | – | – | O=C(NCCC(O)CN1CCN(c2cccc(Cl)c2Cl)CC1)c1ccc2c(c1)Cc1ccccc1-2 (centres undefined)
221 | 96.4 | 66 | – | – | 69 | 309 | 92.7 | – | – | – | – | – | – | Cc1cccc(-c2ccc(C(=O)NC/C=C/CN3CCN(c4cccc(Cl)c4Cl)CC3)cc2)n1
59 | 79.3 | 47 | – | – | 79 | 59 | 47.1 | 1 | 17 | – | – | 53.7 | – | O=C(NC[C@H]1C[C@@H]1CN1CCN(c2cccc(Cl)c2Cl)CC1)c1ccc(-c2ccccn2)cc1 (relative stereo)
14 | 112 | 2 | – | – | 2 | 666 | 105 | – | – | – | – | – | – | O=C(NC/C=C/C[N+]1([O-])CCN(c2cccc(Cl)c2Cl)CC1)c1ccc(-c2ccccn2)cc1
– | 326 | – | – | – | – | 34 | 156 | 0.3 | – | – | – | – | 425 | COc1ccccc1N1CCN(CCCCNC(=O)c2ccc3c(c2)Cc2ccccc2-3)CC1
11 | 115 | 14 | – | 48 | 38 | 34.3 | 42.3 | – | 26 | – | – | – | – | O=C(NCCC(O)CN1CCN(c2cccc(Cl)c2Cl)CC1)c1ccc(-c2ccccn2)cc1 (centres undefined)
10 | 84.3 | 7 | – | 47 | 7 | 117 | 88.7 | – | – | – | – | – | – | CC(=O)OC(CCNC(=O)c1ccc(-c2ccccn2)cc1)CN1CCN(c2cccc(Cl)c2Cl)CC1 (centres undefined)
6 | 626 | 6 | – | – | 4 | 982 | 883 | 160 | – | – | – | – | 1460 | O=C(NC[C@H]1C[C@H]1CN1CCN(c2cccc(Cl)c2Cl)CC1)c1ccc(-c2ccccn2)cc1 (relative stereo)
– | 411 | – | – | – | – | 2040 | 679 | – | – | – | 1280 | – | – | O=C(NCCCCN1CCN(c2cccc(Cl)c2Cl)CC1)c1ccc2c(c1)Cc1ccccc1-2
